# System: not listed separately
# Experiment: Half life evaluated in Total Cell Extract(TCE) for determination 2.
# Type: ADME
# Settings: not given
# Summary of the method: (§1)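 Compounds at 5 × 10⁻⁵ M initial were incubated at 37 °C in total cell extract from CEM-SS cells. Crude aliquots were analysed by on-line precolumn-cleaning HPLC, with and without ion-pairing reagent, on a C18 column using an ammonium acetate/acetonitrile gradient, with areas read at 266 nm. Half-lives came from pseudo-first-order rate constants fitted to kinetic models by exponential regression.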
row,half-life [h],SMILES
1,9,Cc1cn(C2CC(N=[N+]=[N-])C(COP(=O)(O)OCCS)O2)c(=O)[nH]c1=O (centres undefined)

# System: not listed separately
# Experiment: Half life evaluated in Total Cell Extract(TCE) for determination 3.
# Type: ADME
# Settings: not given
# Summary of the method: as §1
row,half-life [h],SMILES
1,10.5,Cc1cn(C2CC(N=[N+]=[N-])C(COP(=O)(O)OCCS)O2)c(=O)[nH]c1=O (centres undefined)

# System: not listed separately
# Experiment: Half life evaluated in Total Cell Extract(TCE) for determination 1.
# Type: ADME
# Settings: not given
# Summary of the method: as §1
row,half-life [h],SMILES
1,2.3,Cc1cn(C2CC(N=[N+]=[N-])C(COP(=O)(O)OCCS)O2)c(=O)[nH]c1=O (centres undefined)

# System: not listed separately
# Experiment: Selectivity Index measured as the ratio of CC50(CEM/TK) to EC50(CEM/TK).
# Type: functional
# Settings: not given
row,SMILES,Selectivity index
1,Cc1cn(C2CC(N=[N+]=[N-])C(COP(=O)(OCOC(=O)C(C)(C)C)OCOC(=O)C(C)(C)C)O2)c(=O)[nH]c1=O (centres undefined),250
2,Cc1cn(C2CC(N=[N+]=[N-])C(COP(=O)(OCCSC(=O)C(C)(C)C)OCCSC(=O)C(C)(C)C)O2)c(=O)[nH]c1=O (centres undefined),> 22
3,Cc1cn(C2CC(N=[N+]=[N-])C(COP(=O)(OCCSC(=O)C(C)C)OCCSC(=O)C(C)C)O2)c(=O)[nH]c1=O (centres undefined),> 17
4,CC(=O)SCCOP(=O)(OCCSC(C)=O)OCC1OC(n2cc(C)c(=O)[nH]c2=O)CC1N=[N+]=[N-] (centres undefined),> 2050
5,Cc1cn(C2CC(N=[N+]=[N-])C(COP(=O)(OCCSSCCO)OCCSSCCO)O2)c(=O)[nH]c1=O (centres undefined),> 180

# System: not listed separately
# Experiment: Selectivity Index measured as the ratio of CC50(CEM-SS) to EC50(CEM-SS).
# Type: functional
# Settings: not given
row,SMILES,Selectivity index
1,Cc1cn(C2CC(N=[N+]=[N-])C(COP(=O)(OCOC(=O)C(C)(C)C)OCOC(=O)C(C)(C)C)O2)c(=O)[nH]c1=O (centres undefined),860
2,Cc1cn(C2CC(N=[N+]=[N-])C(COP(=O)(OCCSC(=O)C(C)(C)C)OCCSC(=O)C(C)(C)C)O2)c(=O)[nH]c1=O (centres undefined),> 670
3,Cc1cn(C2CC(N=[N+]=[N-])C(COP(=O)(OCCSC(=O)C(C)C)OCCSC(=O)C(C)C)O2)c(=O)[nH]c1=O (centres undefined),> 200
4,CC(=O)SCCOP(=O)(OCCSC(C)=O)OCC1OC(n2cc(C)c(=O)[nH]c2=O)CC1N=[N+]=[N-] (centres undefined),4300
5,Cc1cn(C2CC(N=[N+]=[N-])C(COP(=O)(OCCSSCCO)OCCSSCCO)O2)c(=O)[nH]c1=O (centres undefined),> 4300

# System: CEM-SS
# Experiment: Antiviral activity in CEM-SS cell line infected with HIV-1 and cytotoxic concentration required to reduce the viability of uninfected cells by 50%
# Type: functional
# Settings: Homo sapiens
# Summary of the method: (§2)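 Uninfected cells were exposed to compound for 5 days, and viability was read by colorimetric MTT test. Values average at least three separate experiments.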
row,SMILES,CC50 [nM]
1,Cc1cn(C2CC(N=[N+]=[N-])C(COP(=O)(OCOC(=O)C(C)(C)C)OCOC(=O)C(C)(C)C)O2)c(=O)[nH]c1=O (centres undefined),67000
2,Cc1cn(C2CC(N=[N+]=[N-])C(COP(=O)(OCCSC(=O)C(C)(C)C)OCCSC(=O)C(C)(C)C)O2)c(=O)[nH]c1=O (centres undefined),> 10000
3,Cc1cn(C2CC(N=[N+]=[N-])C(COP(=O)(OCCSC(=O)C(C)C)OCCSC(=O)C(C)C)O2)c(=O)[nH]c1=O (centres undefined),> 10000
4,CC(=O)SCCOP(=O)(OCCSC(C)=O)OCC1OC(n2cc(C)c(=O)[nH]c2=O)CC1N=[N+]=[N-] (centres undefined),93000
5,Cc1cn(C2CC(N=[N+]=[N-])C(COP(=O)(OCCSSCCO)OCCSSCCO)O2)c(=O)[nH]c1=O (centres undefined),> 100000

# System: MT4
# Experiment: Antiviral activity in MT-4 cell line infected with HIV-1 and cytotoxic concentration required to reduce the viability of uninfected cells by 50%
# Type: functional
# Settings: Homo sapiens
# Summary of the method: as §2
row,SMILES,CC50 [nM]
1,Cc1cn(C2CC(N=[N+]=[N-])C(COP(=O)(OCOC(=O)C(C)(C)C)OCOC(=O)C(C)(C)C)O2)c(=O)[nH]c1=O (centres undefined),59000
2,Cc1cn(C2CC(N=[N+]=[N-])C(COP(=O)(OCCSC(=O)C(C)(C)C)OCCSC(=O)C(C)(C)C)O2)c(=O)[nH]c1=O (centres undefined),> 10000
3,Cc1cn(C2CC(N=[N+]=[N-])C(COP(=O)(OCCSC(=O)C(C)C)OCCSC(=O)C(C)C)O2)c(=O)[nH]c1=O (centres undefined),> 10000
4,CC(=O)SCCOP(=O)(OCCSC(C)=O)OCC1OC(n2cc(C)c(=O)[nH]c2=O)CC1N=[N+]=[N-] (centres undefined),67000
5,Cc1cn(C2CC(N=[N+]=[N-])C(COP(=O)(OCCSSCCO)OCCSSCCO)O2)c(=O)[nH]c1=O (centres undefined),> 100000

# System: MT4
# Experiment: Antiviral activity in MT-4 cell line infected with HIV-1 and Concentration required to inhibit the replication of HIV-1 by 50% was determined
# Type: functional, cell-based
# Settings: Homo sapiens
# Summary of the method: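 HIV-1 IIIB at 50 TCID50 adsorbed to MT-4 cells for 30 min, followed by two washes and 5 days of culture with graded compound concentrations. Protection from virus-induced cytopathogenicity was read by MTT reduction to formazan. EC50 was taken from a median effect plot, averaging at least three separate experiments.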
row,SMILES,EC50 [nM]
1,Cc1cn(C2CC(N=[N+]=[N-])C(COP(=O)(OCOC(=O)C(C)(C)C)OCOC(=O)C(C)(C)C)O2)c(=O)[nH]c1=O (centres undefined),52
2,Cc1cn(C2CC(N=[N+]=[N-])C(COP(=O)(OCCSC(=O)C(C)(C)C)OCCSC(=O)C(C)(C)C)O2)c(=O)[nH]c1=O (centres undefined),810
3,Cc1cn(C2CC(N=[N+]=[N-])C(COP(=O)(OCCSC(=O)C(C)C)OCCSC(=O)C(C)C)O2)c(=O)[nH]c1=O (centres undefined),48
4,CC(=O)SCCOP(=O)(OCCSC(C)=O)OCC1OC(n2cc(C)c(=O)[nH]c2=O)CC1N=[N+]=[N-] (centres undefined),50
5,Cc1cn(C2CC(N=[N+]=[N-])C(COP(=O)(OCCSSCCO)OCCSSCCO)O2)c(=O)[nH]c1=O (centres undefined),54

# System: CEM/TK- (Homo sapiens)
# Experiment: Antiviral activity in CEM/TK cell line infected with HIV-1 and cytotoxic concentration required to reduce the viability of uninfected cells by 50%
# Settings: not given
row,SMILES,CC50 [nM]
1,Cc1cn(C2CC(N=[N+]=[N-])C(COP(=O)(OCOC(=O)C(C)(C)C)OCOC(=O)C(C)(C)C)O2)c(=O)[nH]c1=O (centres undefined),65500
2,Cc1cn(C2CC(N=[N+]=[N-])C(COP(=O)(OCCSC(=O)C(C)(C)C)OCCSC(=O)C(C)(C)C)O2)c(=O)[nH]c1=O (centres undefined),> 10000
3,Cc1cn(C2CC(N=[N+]=[N-])C(COP(=O)(OCCSC(=O)C(C)C)OCCSC(=O)C(C)C)O2)c(=O)[nH]c1=O (centres undefined),> 10000
4,CC(=O)SCCOP(=O)(OCCSC(C)=O)OCC1OC(n2cc(C)c(=O)[nH]c2=O)CC1N=[N+]=[N-] (centres undefined),> 100000
5,Cc1cn(C2CC(N=[N+]=[N-])C(COP(=O)(OCCSSCCO)OCCSSCCO)O2)c(=O)[nH]c1=O (centres undefined),> 100000

# System: CEM/TK- (Homo sapiens)
# Experiment: Antiviral activity in CEM/TK cell line infected with HIV-1 and Concentration required to inhibit the replication of HIV-1 by 50% was determined
# Settings: not given
row,SMILES,EC50 [nM]
1,Cc1cn(C2CC(N=[N+]=[N-])C(COP(=O)(OCCSC(=O)C(C)C)OCCSC(=O)C(C)C)O2)c(=O)[nH]c1=O (centres undefined),520
2,Cc1cn(C2CC(N=[N+]=[N-])C(COP(=O)(OCCSSCCO)OCCSSCCO)O2)c(=O)[nH]c1=O (centres undefined),550

# Other lines, results leading:
row,EC50 [nM],SMILES
1,255,Cc1cn(C2CC(N=[N+]=[N-])C(COP(=O)(OCOC(=O)C(C)(C)C)OCOC(=O)C(C)(C)C)O2)c(=O)[nH]c1=O (centres undefined)
2,450,Cc1cn(C2CC(N=[N+]=[N-])C(COP(=O)(OCCSC(=O)C(C)(C)C)OCCSC(=O)C(C)(C)C)O2)c(=O)[nH]c1=O (centres undefined)
3,49,CC(=O)SCCOP(=O)(OCCSC(C)=O)OCC1OC(n2cc(C)c(=O)[nH]c2=O)CC1N=[N+]=[N-] (centres undefined)

# System: not listed separately
# Experiment: Half life evaluated in Total Cell Extract(TCE).
# Type: ADME
# Settings: total cell extract (TCE)
# Summary of the method: as §1
row,half-life [h],SMILES
1,1.05,Cc1cn(C2CC(N=[N+]=[N-])C(COP(=O)(OCCSC(=O)C(C)(C)C)OCCSC(=O)C(C)(C)C)O2)c(=O)[nH]c1=O (centres undefined)
2,0.75,Cc1cn(C2CC(N=[N+]=[N-])C(COP(=O)(OCCSC(=O)C(C)C)OCCSC(=O)C(C)C)O2)c(=O)[nH]c1=O (centres undefined)
3,< 0.0833,CC(=O)SCCOP(=O)(OCCSC(C)=O)OCC1OC(n2cc(C)c(=O)[nH]c2=O)CC1N=[N+]=[N-] (centres undefined)

# System: not listed separately
# Experiment: Half life evaluated in Culture Medium(CM)
# Type: ADME
# Settings: culture medium (CM)
# Summary of the method: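 Compounds at 5 × 10⁻⁵ M initial were incubated at 37 °C in RPMI 1640 with 10% heat-inactivated fetal calf serum. Crude aliquots were analysed by on-line ISRP precolumn-cleaning HPLC, with and without tetrabutylammonium ion-pairing, on a C18 column using an ammonium acetate pH 6.0/acetonitrile gradient. Species were quantified from peak areas at 266 nm. Half-lives were derived from pseudo-first-order rate constants fitted by mono- or polyexponential regression.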
row,half-life [h],SMILES
1,103,Cc1cn(C2CC(N=[N+]=[N-])C(COP(=O)(OCCSC(=O)C(C)(C)C)OCCSC(=O)C(C)(C)C)O2)c(=O)[nH]c1=O (centres undefined)
2,9,Cc1cn(C2CC(N=[N+]=[N-])C(COP(=O)(OCCSC(=O)C(C)C)OCCSC(=O)C(C)C)O2)c(=O)[nH]c1=O (centres undefined)
3,9,CC(=O)SCCOP(=O)(OCCSC(C)=O)OCC1OC(n2cc(C)c(=O)[nH]c2=O)CC1N=[N+]=[N-] (centres undefined)

# System: CEM-SS
# Experiment: Antiviral activity in CEM-SS cell line infected with HIV-1 and Concentration required to inhibit the replication of HIV-1 by 50% was determined
# Type: functional, cell-based
# Settings: Homo sapiens
# Summary of the method: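 Cells infected with HIV-LAI at 100 TCID50 for 30 min, washed twice, then cultured with a range of compound concentrations for 5 days (6 days for CEM/TK⁻). Virus production was read as reverse transcriptase activity in the culture supernatant. EC50 was taken from a median effect plot of the dose–effect data, averaging at least three separate experiments.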
row,SMILES,EC50 [nM]
1,Cc1cn(C2CC(N=[N+]=[N-])C(COP(=O)(OCCSC(=O)C(C)C)OCCSC(=O)C(C)C)O2)c(=O)[nH]c1=O (centres undefined),46
2,Cc1cn(C2CC(N=[N+]=[N-])C(COP(=O)(OCCSSCCO)OCCSSCCO)O2)c(=O)[nH]c1=O (centres undefined),23

# Second part, the compound after the results:
row,EC50 [nM],SMILES
1,77,Cc1cn(C2CC(N=[N+]=[N-])C(COP(=O)(OCOC(=O)C(C)(C)C)OCOC(=O)C(C)(C)C)O2)c(=O)[nH]c1=O (centres undefined)
2,15,Cc1cn(C2CC(N=[N+]=[N-])C(COP(=O)(OCCSC(=O)C(C)(C)C)OCCSC(=O)C(C)(C)C)O2)c(=O)[nH]c1=O (centres undefined)
3,22,CC(=O)SCCOP(=O)(OCCSC(C)=O)OCC1OC(n2cc(C)c(=O)[nH]c2=O)CC1N=[N+]=[N-] (centres undefined)
